ChEMBL document CHEMBL4033716, “The impact of the halogen bonding on D2 and 5-HT1A/5-HT7 receptor activity of azinesulfonamides of 4-[(2-ethyl)piperidinyl-1-yl]phenylpiperazines with antipsychotic and antidepressant properties” (Bioorg Med Chem, 2017)
Calls of active or inactive are those of the source. The calls are words filed in the database; no cut-off is given here.

Assays:
[1] = target: T1, D(2) dopamine receptor (Homo sapiens, UniProt P14416); assay: Displacement of [3H]-Raclopride from human dopamine D2L receptor expressed in HEK293 cell membranes after 1 hr by microbeta liquid scintillation counting analysis
Method in brief: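 HEK293 membranes expressing human D2L. Incubated 1 h at 37°C, rapid filtration. 1 µM (+)butaclamol defined nonspecific binding. Triplicates at 7–8 concentrations, 10⁻¹¹–10⁻⁴ M. Ki via Cheng-Prusoff, ≥3 experiments.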

[2] = target: T2, 5-hydroxytryptamine receptor 1A (Homo sapiens, UniProt P08908); assay: Displacement of [3H]-8-OH-DPAT from human 5-HT1A receptor expressed in HEK293 cell membranes after 1 hr by microbeta liquid scintillation counting analysis
T2 sequence (P08908 whole entry): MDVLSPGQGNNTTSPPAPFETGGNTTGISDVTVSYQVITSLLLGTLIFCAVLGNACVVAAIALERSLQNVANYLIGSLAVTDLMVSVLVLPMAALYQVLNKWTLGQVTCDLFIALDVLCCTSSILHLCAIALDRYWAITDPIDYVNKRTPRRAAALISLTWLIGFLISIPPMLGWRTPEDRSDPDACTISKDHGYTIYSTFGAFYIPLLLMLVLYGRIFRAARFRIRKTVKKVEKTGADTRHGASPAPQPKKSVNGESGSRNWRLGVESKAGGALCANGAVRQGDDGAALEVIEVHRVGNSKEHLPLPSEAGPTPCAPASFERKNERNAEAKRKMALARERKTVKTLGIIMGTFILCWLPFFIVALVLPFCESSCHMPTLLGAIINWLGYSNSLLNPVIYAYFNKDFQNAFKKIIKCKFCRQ
Method in brief: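 HEK293 membranes with stably expressed human 5-HT1A, washed by two 35 000 g spins. Buffer 50 mM Tris-HCl, 0.1 mM EDTA, 4 mM MgCl₂, 10 μM pargyline, 0.1% ascorbate. Incubated 1 h at room temperature, then rapid filtration. 10 µM 5-HT defined nonspecific binding. Tested in triplicate over 10⁻¹¹–10⁻⁴ M (7–8 concentrations). Ki via Cheng-Prusoff, mean of ≥3 experiments.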

[3] = target: 5-hydroxytryptamine receptor 2A (Homo sapiens, UniProt P28223); assay: Displacement of [3H]-Ketanserin from human 5-HT2A receptor expressed in HEK293 cell membranes after 1 hr by microbeta liquid scintillation counting analysis
Method in brief: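 Competition binding on membranes from HEK293 cells stably expressing human 5-HT2A, prepared by homogenization and two 35 000 g centrifugations. Incubated 1 h at 37°C, then filtered and counted. Triplicate points at 7–8 concentrations, 10⁻¹¹–10⁻⁴ M. Ki from Cheng-Prusoff, ≥3 separate experiments.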

[4] = target: 5-hydroxytryptamine receptor 6 (Homo sapiens, UniProt P50406); assay: Displacement of [3H]-LSD from human 5-HT6 receptor expressed in HEK293 cell membranes after 1 hr by microbeta liquid scintillation counting analysis
Method in brief: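 Human 5-HT6 stably expressed in HEK293; cell membranes washed by two 35 000 g spins. Buffer 50 mM Tris-HCl, 0.5 mM EDTA, 4 mM MgCl₂. Incubated 1 h at 37°C, filtered. Nonspecific binding with 10 µM methiothepine. 7–8 concentrations (10⁻¹¹–10⁻⁴ M) in triplicate. Ki by Cheng-Prusoff, ≥3 experiments.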

[5] = target: T3, 5-hydroxytryptamine receptor 7 (Homo sapiens, UniProt P34969); assay: Displacement of [3H]-5-CT from human 5-HT7 receptor expressed in HEK293 cell membranes after 1 hr by microbeta liquid scintillation counting analysis
Method in brief: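 Membranes from HEK293 pellets stably expressing human 5-HT7b, homogenized and centrifuged twice at 35 000 g (4°C) with 15 min 37°C incubation between. Buffer 50 mM Tris-HCl, 4 mM MgCl₂, 10 μM pargyline, 0.1% ascorbate. Incubated 1 h at 37°C, then filtered. Nonspecific binding defined with 10 µM 5-HT. Triplicates at 7–8 concentrations (10⁻¹¹–10⁻⁴ M). Ki by Cheng-Prusoff, ≥3 experiments.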

[6] = target: T1, D(2) dopamine receptor; assay: Antagonist activity at human dopamine D2 receptor expressed in HEK293 cells at 1 uM assessed as inhibition of dopamine-induced cAMP production; type: functional, cell-based
Method in brief: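 Cellular cAMP antagonist assay run by a contract lab on HEK293 cells stably expressing human D2 receptor. Compound tested at 10⁻⁶ M. Result given as % inhibition of the control agonist response to dopamine 30 nM.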

[7] = target: T4, 5-hydroxytryptamine receptor 1A (Homo sapiens) (UniProt P08908); assay: Antagonist activity at human 5-HT1A receptor expressed in HEK293 cells assessed as inhibition of 8-OH-DPAT-induced cAMP production at 1 uM by fluorescence assay; type: functional, cell-based
T4 sequence (whole entry): T2 sequence (P08908 whole entry)
Method in brief: (§1)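 Cellular cAMP functional antagonist assay run by a contract lab. Human 5-HT7 receptor was stably expressed in CHO cells, and human 5-HT1A in HEK293 cells. Read-out was % inhibition of the control agonist response.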

[8] = target: T3, 5-hydroxytryptamine receptor 7; assay: Antagonist activity at human 5-HT7 receptor expressed in CHOK1 cells assessed as inhibition of serotonin-induced cAMP production at 1 uM after 30 mins by HTRF assay; type: functional, cell-based; method in brief: as §1
[9] = system: Mus musculus; assay: Antipsychotic activity in CD-1 mouse assessed as inhibition of MK-801-induced hyperlocomotor activity at 5 to 20 mg/kg, ip pretreated with MK-801 for 15 mins followed by compound administration for 60 mins; type: functional, organism-based
Method in brief: (§2)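 Male CD-1 mice, tested in the light phase, observer blind. Test compounds i.p. 60 min and MK-801 i.p. 15 min before testing, in distilled water at 10 ml/kg; vehicle controls. After 30 min cage habituation, ambulation recorded by activity monitor for 1 h in 5-min bins. 8–10 animals/group; mean ± SEM, one-way ANOVA with Bonferroni test.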

[10] = system: Mus musculus; assay: Antipsychotic activity in CD-1 mouse assessed as inhibition of dizocilpine-induced hyperlocomotor activity at 0.5 mg/kg, ip pretreated with dizocilpine for 15 mins followed by compound administration for 60 mins; type: functional, organism-based; method in brief: as §2
[11] = system: Mus musculus; assay: Antipsychotic activity in CD-1 mouse assessed as inhibition of MK-801-induced hyperlocomotor activity at 10 to 20 mg/kg, ip pretreated with MK-801 for 15 mins followed by compound administration for 60 mins; type: functional, organism-based; method in brief: as §2
[12] = system: Mus musculus; assay: Antidepressant-like activity in Swiss albino mouse assessed as decrease in immobility time at 0.625 mg/kg measured last 4 mins of 6 mins test by forced swim test relative to control; type: functional; parameters: scale not given: the % may be the effect or the level left
Method in brief: (§3)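 Male Swiss albino mice (22–26 g), used once, observer blind. Drugs dissolved in distilled water, given i.p. at 10 ml/kg: test compounds 60 min, citalopram 30 min before testing; controls got vehicle. Mice placed 6 min in a cylinder with 10 cm water at 23–25°C; immobility scored over the last 4 min. 7–12 mice/group; one-way ANOVA then Bonferroni.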

[13] = system: Mus musculus; assay: Antipsychotic activity in CD-1 mouse assessed as inhibition of MK-801-induced hyperlocomotor activity administered ip pretreated with MK-801 for 15 mins followed by compound treatment for 60 mins; type: functional; settings: CD-1, ip, read-out: MED; method in brief: as §2
[14] = system: Mus musculus; assay: Antidepressant-like activity in Swiss albino mouse assessed as decrease in immobility time administered ip for 30 mins measured last 4 mins of 6 mins test by forced swim test relative to control; type: functional; settings: in the assay text read “for 60 mins” for “for 30 mins”, read-out: MED; method in brief: as §3

Sequence of 5-hydroxytryptamine receptor 2A (P28223 whole entry): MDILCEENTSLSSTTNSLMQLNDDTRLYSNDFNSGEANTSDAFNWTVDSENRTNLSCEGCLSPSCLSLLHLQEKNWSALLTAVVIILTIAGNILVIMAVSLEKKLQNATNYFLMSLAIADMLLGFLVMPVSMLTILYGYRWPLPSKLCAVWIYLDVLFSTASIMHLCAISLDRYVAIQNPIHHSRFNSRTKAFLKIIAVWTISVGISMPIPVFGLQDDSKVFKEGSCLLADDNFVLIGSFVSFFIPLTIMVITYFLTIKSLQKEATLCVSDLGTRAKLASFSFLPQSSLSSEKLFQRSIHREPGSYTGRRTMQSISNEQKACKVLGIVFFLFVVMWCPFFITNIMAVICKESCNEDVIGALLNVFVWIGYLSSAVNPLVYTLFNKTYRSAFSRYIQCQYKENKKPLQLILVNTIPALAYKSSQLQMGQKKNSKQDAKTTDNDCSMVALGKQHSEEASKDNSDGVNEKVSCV
T3 sequence (P34969 whole entry): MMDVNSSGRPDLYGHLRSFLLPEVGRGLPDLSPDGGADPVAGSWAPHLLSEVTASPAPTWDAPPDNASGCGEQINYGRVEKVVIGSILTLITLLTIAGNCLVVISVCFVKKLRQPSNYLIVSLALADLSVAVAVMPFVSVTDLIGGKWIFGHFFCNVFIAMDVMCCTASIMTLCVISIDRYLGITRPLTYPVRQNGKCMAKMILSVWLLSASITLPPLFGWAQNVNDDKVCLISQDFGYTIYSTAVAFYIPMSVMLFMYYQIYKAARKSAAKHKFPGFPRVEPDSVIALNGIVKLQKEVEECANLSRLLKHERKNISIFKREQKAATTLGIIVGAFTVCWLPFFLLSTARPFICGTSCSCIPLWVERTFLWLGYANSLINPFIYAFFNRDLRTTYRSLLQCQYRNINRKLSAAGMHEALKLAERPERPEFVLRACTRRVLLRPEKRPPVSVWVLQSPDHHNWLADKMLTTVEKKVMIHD
Sequence of 5-hydroxytryptamine receptor 6 (P50406 whole entry): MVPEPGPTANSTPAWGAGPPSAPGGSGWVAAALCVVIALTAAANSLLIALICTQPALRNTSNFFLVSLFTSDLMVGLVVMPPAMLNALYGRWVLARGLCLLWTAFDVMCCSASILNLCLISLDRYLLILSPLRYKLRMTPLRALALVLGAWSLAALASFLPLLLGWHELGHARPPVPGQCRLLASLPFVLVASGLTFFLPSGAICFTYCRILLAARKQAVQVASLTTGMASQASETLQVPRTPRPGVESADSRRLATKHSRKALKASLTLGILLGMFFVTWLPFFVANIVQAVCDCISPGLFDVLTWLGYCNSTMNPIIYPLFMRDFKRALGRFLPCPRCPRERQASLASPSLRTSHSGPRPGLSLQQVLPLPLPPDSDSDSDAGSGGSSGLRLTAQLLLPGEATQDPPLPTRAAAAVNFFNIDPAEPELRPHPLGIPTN
T1 sequence (P14416 whole entry): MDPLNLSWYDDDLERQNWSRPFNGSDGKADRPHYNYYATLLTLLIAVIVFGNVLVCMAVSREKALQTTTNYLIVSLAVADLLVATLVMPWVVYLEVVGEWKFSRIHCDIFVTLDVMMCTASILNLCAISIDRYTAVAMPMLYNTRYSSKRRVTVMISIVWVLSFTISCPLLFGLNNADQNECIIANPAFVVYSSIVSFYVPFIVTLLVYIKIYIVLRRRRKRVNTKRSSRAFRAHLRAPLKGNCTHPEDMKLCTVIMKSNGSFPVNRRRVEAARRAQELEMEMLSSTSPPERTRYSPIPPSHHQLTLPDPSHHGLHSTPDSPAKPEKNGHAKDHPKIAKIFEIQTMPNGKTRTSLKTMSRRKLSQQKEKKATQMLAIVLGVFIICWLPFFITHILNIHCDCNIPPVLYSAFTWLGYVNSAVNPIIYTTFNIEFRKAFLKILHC

O=S(=O)(c1cccc2ncccc12)N1CCC(CCN2CCN(c3ccc(Cl)c(Cl)c3)CC2)CC1
Ki [1]: 0.121 µM | Ki [2]: 0.257 µM | Ki [3]: 0.336 µM | Ki [4]: 0.791 µM | Ki [5]: 0.052 µM

O=S(=O)(c1cncc2ccccc12)N1CCC(CCN2CCN(c3ccc(F)cc3)CC2)CC1
Ki [1]: 0.418 µM | Ki [2]: 0.975 µM | Ki [3]: 0.156 µM | Ki [4]: 1.86 µM | Ki [5]: 0.014 µM

O=S(=O)(c1cccc2ncccc12)N1CCC(CCN2CCN(c3ccccc3)CC2)CC1
Ki [1]: 1.24 µM | Ki [2]: 0.749 µM | Ki [3]: 0.646 µM | Ki [4]: 6.71 µM | Ki [5]: 0.209 µM

O=S(=O)(c1cncc2ccccc12)N1CCC(CCN2CCN(c3cccc(Cl)c3Cl)CC2)CC1
Ki [1]: 0.03 µM | Ki [2]: 0.029 µM | Ki [3]: 0.371 µM | Ki [4]: 0.309 µM | Ki [5]: 0.039 µM | inhibition [6]: 79% | inhibition [7]: 64% | inhibition [8]: 75% | inhibition [9]: inactive

O=S(=O)(c1cccc2ncccc12)N1CCC(CCN2CCN(c3cccc(Cl)c3)CC2)CC1
Ki [1]: 0.076 µM | Ki [2]: 0.054 µM | Ki [3]: 0.197 µM | Ki [4]: 0.445 µM | Ki [5]: 0.037 µM

O=S(=O)(c1cncc2ccccc12)N1CCC(CCN2CCN(c3cccc(C(F)(F)F)c3)CC2)CC1
Ki [1]: 0.148 µM | Ki [2]: 0.03 µM | Ki [3]: 0.161 µM | Ki [4]: 1.02 µM | Ki [5]: 0.052 µM

O=S(=O)(c1cncc2ccccc12)N1CCC(CCN2CCN(c3ccccc3)CC2)CC1
Ki [1]: 1.22 µM | Ki [2]: 0.543 µM | Ki [3]: 0.41 µM | Ki [4]: 2.41 µM | Ki [5]: 0.174 µM

O=C1CCc2ccc(OCCCCN3CCN(c4cccc(Cl)c4Cl)CC3)cc2N1
inhibition [10]: Active

O=S(=O)(c1cccc2ncccc12)N1CCC(CCN2CCN(c3cccc(Cl)c3Cl)CC2)CC1
Ki [1]: 0.036 µM | Ki [2]: 0.045 µM | Ki [3]: 0.286 µM | Ki [4]: 0.401 µM | Ki [5]: 0.055 µM | inhibition [6]: 88% | inhibition [7]: 63% | inhibition [8]: 69% | inhibition [11]: Active | Activity [12]: 23% | minimal effective dose [13]: 10 mg/kg | minimal effective dose [14]: 0.625 mg/kg
